Results taken from ChEMBL document CHEMBL3102854, “Design, synthesis and in vitro cytotoxicity evaluation of 5-(2-carboxyethenyl)isatin derivatives as anticancer agents” (Bioorg Med Chem Lett, 2014).

What was measured:
HT-29 = assay: Cytotoxicity against human HT-29 cells after 48 hrs by MTT assay; type: functional, cell-based; conditions: HT-29, 48 h
Outline: (§1)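 Cells seeded at 5 × 10⁴ cells/mL and allowed to settle 2 h (K562) or overnight (HepG2, HT-29). Compound in DMSO added, then 48 h further culture. Viability read by MTT with a microplate reader, normalized to DMSO-treated controls set as 100%. IC₅₀ obtained by nonlinear regression; each compound measured three times.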

HepG2 = assay: Cytotoxicity against human HepG2 cells after 48 hrs by MTT assay; type: functional, cell-based; conditions: HepG2, 48 h; outline: as §1
K562 [1] = assay: Cytotoxicity against human K562 cells after 48 hrs by MTT assay; type: functional, cell-based; conditions: K562, 48 h; outline: as §1
K562 [2] = assay: Induction of apoptosis in human K562 cells at 30 nM after 12 hrs using annexin V-FITC and propidium iodide staining by flow cytometric analysis relative to control; type: functional
Outline: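 K562 cells cultured without or with 30 nM compound for 12 h. 1 × 10⁶ cells resuspended in binding buffer containing annexin V-FITC and propidium iodide and incubated 15 min. Further binding buffer added, then cells analysed by flow cytometry for phosphatidylserine exposure.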

Compound | IC50 (HT-29) [nM] | IC50 (HepG2) [nM] | IC50 (K562 [1]) [nM] | Activity (K562 [2]) [%]
O=C1Nc2ccc(Br)cc2C1=O | > 10000 | > 10000 | > 10000 | 
Cc1ccc2c(c1)C(=O)C(=O)N2 | > 10000 | > 10000 | > 10000 | 
CCCCc1ccc2c(c1)C(=O)C(=O)N2 | > 10000 | > 10000 | > 10000 | 
COC(=O)/C=C/c1ccc2c(c1)C(=O)C(=O)N2 | 270 | 370 | 220 | 
COC(=O)/C=C/c1ccc2c(c1)C(=O)C(=O)N2C | 300 | 530 | 340 | 
CCN1C(=O)C(=O)c2cc(/C=C/C(=O)OC)ccc21 | 210 | 400 | 170 | 
COC(=O)/C=C/c1ccc2c(c1)C(=O)C(=O)N2Cc1ccccc1 | 70 | 40 | 40 | 
COC(=O)/C=C/c1ccc2c(c1)C(=O)C(=O)N2Cc1ccc(F)cc1 | 60 | 40 | 30 | 
COC(=O)/C=C/c1ccc2c(c1)C(=O)C(=O)N2Cc1ccc(C#N)cc1 | 50 | 50 | 30 | 
COC(=O)/C=C/c1ccc2c(c1)C(=O)C(=O)N2Cc1ccc(C(F)(F)F)cc1 | 40 | 70 | 40 | 
COC(=O)/C=C/c1ccc2c(c1)C(=O)C(=O)N2Cc1ccc(C)cc1 | 30 | 40 | 40 | 
COC(=O)/C=C/c1ccc2c(c1)C(=O)C(=O)N2Cc1ccc(OC)cc1 | 30 | 30 | 3 | 37.2
COC(=O)/C=C/c1ccc2c(c1)C(=O)C(=O)N2Cc1ccc(Cl)cc1 | 60 | 40 | 30 | 
COC(=O)/C=C/c1ccc2c(c1)C(=O)C(=O)N2Cc1ccc(Cl)c(Cl)c1 | 210 | 160 | 60 | 
COC(=O)/C=C/c1ccc2c(c1)C(=O)C(=O)N2Cc1ccc(Br)cc1 | 30 | 40 | 6 | 32.2
COC(=O)/C=C/c1ccc2c(c1)C(=O)C(=O)N2Cc1cccc(Br)c1 | 240 | 170 | 30 | 
COC(=O)/C=C/c1ccc2c(c1)C(=O)C(=O)N2Cc1ccccc1Br | 240 | 260 | 70 | 
COC(=O)/C=C/c1ccc2c(c1)C(=O)C(=O)N2Cc1ccc2ccccc2c1 | 100 | 90 | 40 | 
COC(=O)/C=C/c1ccc2c(c1)C(=O)C(=O)N2CCOc1ccccc1 | 200 | 210 | 60 | 
COC(=O)/C=C/c1ccc2c(c1)C(=O)C(=O)N2Cc1cc(C)cc(C)c1 | 70 | 150 | 40 | 
COC(=O)/C=C/c1cccc2c1C(=O)C(=O)N2Cc1ccc(OC)cc1 | 3120 | 5490 | 350 | 
COC(=O)/C=C/c1ccc2c(c1)N(Cc1ccc(OC)cc1)C(=O)C2=O | > 10000 | > 10000 | 4860 | 
COC(=O)/C=C/c1cccc2c1N(Cc1ccc(OC)cc1)C(=O)C2=O | > 10000 | > 10000 | 4130 | 
CCOC(=O)/C=C/c1ccc2c(c1)C(=O)C(=O)N2Cc1ccc(OC)cc1 | 60 | 90 | 10 | 
CCOC(=O)/C=C/c1ccc2c(c1)C(=O)C(=O)N2Cc1ccc(Br)cc1 | 50 | 290 | 30 | 
CCCCOC(=O)/C=C/c1ccc2c(c1)C(=O)C(=O)N2Cc1ccc(OC)cc1 | 420 | 630 | 40 | 

Compound | IC50 (HT-29) [nM] | IC50 (HepG2) [nM] | IC50 (K562 [1]) [nM] | Activity (K562 [2]) [%]
CCCCOC(=O)/C=C/c1ccc2c(c1)C(=O)C(=O)N2Cc1ccc(Br)cc1 | 600 | 650 | 150 | 
COc1ccc(CN2C(=O)C(=O)c3cc(/C=C/C(=O)OC(C)(C)C)ccc32)cc1 | 480 | 620 | 50 | 
CC(C)(C)OC(=O)/C=C/c1ccc2c(c1)C(=O)C(=O)N2Cc1ccc(Br)cc1 | 730 | 2050 | 290 | 
COc1ccc(CN2C(=O)C(=O)c3cc(/C=C/C(=O)OCCO)ccc32)cc1 | 550 | 860 | 40 | 
O=C(/C=C/c1ccc2c(c1)C(=O)C(=O)N2Cc1ccc(Br)cc1)OCCO | 680 | 3660 | 50 | 
COc1ccc(CN2C(=O)C(=O)c3cc(/C=C/C(=O)O)ccc32)cc1 | > 10000 | > 10000 | > 10000 | 
COc1ccc(CN2C(=O)C(=O)c3cc(/C=C/C(N)=O)ccc32)cc1 | 560 | 890 | 200 | 
NC(=O)/C=C/c1ccc2c(c1)C(=O)C(=O)N2Cc1ccc(Br)cc1 | 550 | > 10000 | 300 | 
COc1ccc(CN2C(=O)C(=O)c3cc(/C=C/C(=O)N4CCOCC4)ccc32)cc1 | 4240 | 7380 | 720 | 
O=C1C(=O)N(Cc2ccc(Br)cc2)c2ccc(/C=C/C(=O)N3CCOCC3)cc21 | 4590 | 7790 | 1380 | 
COc1ccc(CN2C(=O)C(=O)c3cc(/C=C/C(=O)N4CCCC4)ccc32)cc1 | 5230 | 7810 | 460 | 
O=C1C(=O)N(Cc2ccc(Br)cc2)c2ccc(/C=C/C(=O)N3CCCC3)cc21 | 4420 | 6300 | 1710 | 
COC(=O)/C=C/c1ccc2c(c1)C(O)C(=O)N2Cc1ccc(OC)cc1 (stereo not given) | 320 | 380 | 30 | 
COC(=O)/C=C/c1ccc2c(c1)C(O)C(=O)N2Cc1ccc(Br)cc1 (stereo not given) | 660 | 670 | 260 | 
COC(=O)/C=C/c1ccc2c(c1)/C(=N/O)C(=O)N2Cc1ccc(OC)cc1 | 4940 | 3560 | 2110 | 
COC(=O)/C=C/c1ccc2c(c1)/C(=N/O)C(=O)N2Cc1ccc(Br)cc1 | 3640 | 9960 | 2920 | 
COC(=O)/C=C/c1ccc2c(c1)CC(=O)N2Cc1ccc(OC)cc1 | 3720 | 9170 | 990 | 
COC(=O)/C=C/c1ccc2c(c1)CC(=O)N2Cc1ccc(Br)cc1 | > 10000 | > 10000 | 3160 | 
COC(=O)/C=C/c1ccc2c(c1)C1(OCCO1)C(=O)N2Cc1ccc(OC)cc1 | > 10000 | > 10000 | 4890 | 
COC(=O)/C=C/c1ccc2c(c1)C1(OCCO1)C(=O)N2Cc1ccc(Br)cc1 | 5110 | 7470 | 2630 | 
O=C1Nc2ccc(Cl)cc2C1=O | > 10000 | > 10000 | > 10000 | 
O=C1Nc2ccc(F)cc2C1=O [5-FLUOROISATIN] | > 10000 | > 10000 | > 10000 | 
COc1ccc2c(c1)C(=O)C(=O)N2 [5-METHOXYISATIN] | > 10000 | > 10000 | > 10000 | 
CC[C@@]1(O)C(=O)OCc2c1cc1n(c2=O)Cc2cc3ccccc3nc2-1 [CAMPTOTHECIN] | 60 | 50 | 40 | 
O=C1Nc2ccccc2C1=O [ISATIN] | > 10000 | > 10000 | > 10000 | 
